The record followed here is ChEMBL document CHEMBL4364314, “Design, synthesis and biological evaluation of 6-deoxy O-spiroketal C-arylglucosides as novel renal sodium-dependent glucose cotransporter 2 (SGLT2) inhibitors for the treatment of type 2 diabetes” (Eur J Med Chem, 2019).

pIC50: −log10 of the molar value.

The target of data set [1] is T1, Sodium/glucose cotransporter 1 (Homo sapiens, UniProt P13866).
T1 sequence (P13866 whole entry): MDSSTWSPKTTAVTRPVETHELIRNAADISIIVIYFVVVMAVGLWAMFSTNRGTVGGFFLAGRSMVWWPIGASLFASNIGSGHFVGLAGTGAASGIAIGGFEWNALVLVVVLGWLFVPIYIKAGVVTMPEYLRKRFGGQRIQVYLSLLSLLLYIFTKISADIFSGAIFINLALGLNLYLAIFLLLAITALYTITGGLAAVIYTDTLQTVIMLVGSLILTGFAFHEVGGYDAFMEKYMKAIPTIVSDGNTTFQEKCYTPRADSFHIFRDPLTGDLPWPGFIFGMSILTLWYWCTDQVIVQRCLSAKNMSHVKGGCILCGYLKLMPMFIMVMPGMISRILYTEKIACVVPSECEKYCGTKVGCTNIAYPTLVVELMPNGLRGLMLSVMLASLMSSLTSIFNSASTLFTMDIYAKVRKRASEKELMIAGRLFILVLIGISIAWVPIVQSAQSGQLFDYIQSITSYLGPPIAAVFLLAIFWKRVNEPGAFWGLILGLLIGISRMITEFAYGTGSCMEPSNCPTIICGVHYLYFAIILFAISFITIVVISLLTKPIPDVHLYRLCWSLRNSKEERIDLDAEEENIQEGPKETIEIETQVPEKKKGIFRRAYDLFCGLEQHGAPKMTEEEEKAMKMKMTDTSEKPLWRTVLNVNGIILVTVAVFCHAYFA
Briefly: Inhibition of human full length SGLT1 expressed in NIH3T3 cells measured after 1 hr in presence of [14C]-methyl-alpha -D-glucopyranoside by scintillation counter method. Format: cell-based. An outline of the steps:
(§1)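 Stable NIH3T3 lines from retroviral transduction of full-length hSGLT1 or hSGLT2 (pBABE-puro, 8 µg/mL polybrene, puromycin 2 µg/mL selection for 2 weeks). Cells plated 2 days ahead, 2 mmol/L sodium butyrate added day 2. Read by scintillation counting. Compound-free buffer served as negative control, sodium-free N-methyl-glucamine buffer as blank.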

For data set [2], the target named is T2, Sodium/glucose cotransporter 2 (Homo sapiens, UniProt P31639).
T2 sequence (P31639 whole entry): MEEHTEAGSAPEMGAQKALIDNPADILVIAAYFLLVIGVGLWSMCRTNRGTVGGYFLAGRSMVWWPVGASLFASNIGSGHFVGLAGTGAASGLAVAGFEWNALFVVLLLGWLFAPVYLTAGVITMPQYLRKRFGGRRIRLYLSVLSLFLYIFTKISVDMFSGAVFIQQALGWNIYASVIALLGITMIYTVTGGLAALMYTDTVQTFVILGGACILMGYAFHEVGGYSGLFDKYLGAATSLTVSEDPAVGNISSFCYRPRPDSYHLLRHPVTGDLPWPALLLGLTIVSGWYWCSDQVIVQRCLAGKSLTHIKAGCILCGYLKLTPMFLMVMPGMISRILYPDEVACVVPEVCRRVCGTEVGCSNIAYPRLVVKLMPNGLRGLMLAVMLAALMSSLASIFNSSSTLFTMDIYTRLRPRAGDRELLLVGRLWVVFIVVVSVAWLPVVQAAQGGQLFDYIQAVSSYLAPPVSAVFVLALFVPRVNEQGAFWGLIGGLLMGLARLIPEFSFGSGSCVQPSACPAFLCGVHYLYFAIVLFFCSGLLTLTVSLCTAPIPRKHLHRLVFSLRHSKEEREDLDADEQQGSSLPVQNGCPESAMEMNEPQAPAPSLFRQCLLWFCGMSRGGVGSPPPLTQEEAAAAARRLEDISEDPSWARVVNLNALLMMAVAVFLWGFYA
The data set can be described thus: Inhibition of human full length SGLT2 expressed in NIH3T3 cells measured after 1 hr in presence of [14C]-methyl-alpha -D-glucopyranoside by scintillation counter method. The data set is classed as cell-based. In outline: as §1

The next data set is filed under the species Homo sapiens. The data set can be described thus: Selectivity ratio of IC50 for human full length SGLT1 to IC50 for human full length SGLT2. In outline: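 Ratio of IC50 at hSGLT1 to IC50 at hSGLT2, both from the [14C]methyl-α-D-glucopyranoside uptake assay in stably transfected NIH3T3 cells.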
Data set [3] in a line: Oral bioavailability in mouse at 10 mg/kg administered as single dose. Format: ADME, organism-based. The conditions noted are these: in vivo. An outline of the steps: (§2)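 Mouse pharmacokinetics after a single intravenous dose of 2 mg/kg or a single oral dose of 10 mg/kg. Plasma parameters derived for each route; oral bioavailability calculated by comparing the two routes.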

Data set [4] relates to Mus musculus. Briefly: Hypoglycemic activity in orally dosed C57BL/6J mouse assessed as glucose tolerance improvement administered as single dose measured after 120 mins post glucose challenge by OGTT. The data set is classed as functional, organism-based. An outline of the steps: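 Male mice fasted overnight (14 h), then gavaged with 1 or 3 mg/kg or vehicle (0.9% NaCl, 0.5% methyl cellulose); n = 8. Glucose 3 g/kg given by gavage 2 h later. Blood glucose taken at -120, 0, 15, 30, 60, 90 and 120 min. AUC0-2 h by trapezoidal rule; t-test against vehicle.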

Data set [5] can be described thus: AUClast in mouse at 2 mg/kg, iv administered as single dose. Format: ADME, organism-based. Set-up: dose 2 mg/kg, route intravenous, time 0 - last. The conditions noted are these: in vivo. An outline of the steps:
as §2

Data set [6] in a line: AUClast in mouse at 10 mg/kg, po administered as single dose. The data set is classed as ADME, organism-based. On the set-up: dose 10 mg/kg, time 0 - last, route oral. The conditions noted are these: in vivo. In outline: as §2
Data set [7] in a line: Mean residence time infinity in mouse at 2 mg/kg, iv administered as single dose. The conditions noted are these: in vivo. Format: ADME, organism-based. In outline:
as §2

Data set [8] can be described thus: Half-life in mouse at 2 mg/kg, iv administered as single dose. Format: ADME, organism-based. The conditions noted are these: in vivo. An outline of the steps:
as §2

Data set [9] concerns Rattus norvegicus. The data set can be described thus: Effect on urine glucose excretion in Sprague-Dawley rat 1 mg/kg, po administered as single dose measured after 24 hrs assessed per 100 grams (reference value: 0.51 +/- 0.40 mg). The data set is classed as functional.
For data set [10], the system named is Rattus norvegicus. The data set can be described thus: Effect on urine glucose concentration in Sprague-Dawley rat at 1 mg/kg, po administered as single dose measured after 24 hrs by glucose oxidase method (reference value: 0.28 +/- 0.16 mmol/L). Format: functional.
Data set [11] concerns Rattus norvegicus. Briefly: Effect on urinary volume in Sprague-Dawley rat at 1 mg/kg, po administered as single dose measured after 24 hrs (reference value: 24.17 +/- 7.11 mL). The conditions noted are these: in vivo. The data set is classed as ADME, organism-based.
Data set [12] can be described thus: Cmax in mouse at 10 mg/kg, po administered as single dose. On the set-up: dose 10 mg/kg, route oral. The data set is classed as ADME, organism-based. The conditions noted are these: in vivo. In outline: as §2
A short description of data set [13]: Mean residence time infinity in mouse at 10 mg/kg, po administered as single dose. Format: ADME, organism-based. The conditions noted are these: in vivo. An outline of the steps: as §2
For data set [14], the system named is Mus musculus. Briefly: Effect on urinary volume in C57BL/6J mouse at 1 mg/kg, po administered as single dose measured after 24 hrs (reference value: 1.24 +/- 0.45 mL). Format: ADME, organism-based. The conditions noted are these: in vivo.
A short description of data set [15]: AUCinfinity in mouse at 2 mg/kg, iv administered as single dose. Format: ADME, organism-based. Set-up: dose 2 mg/kg, route intravenous, time infinity. The conditions noted are these: in vivo. An outline of the steps: as §2
Data set [16] is described as follows: Tmax in mouse at 10 mg/kg, po administered as single dose. Format: ADME, organism-based. The conditions noted are these: in vivo. An outline of the steps:
as §2

The nature of data set [17]: Half-life in mouse at 10 mg/kg, po administered as single dose. Format: ADME, organism-based. The conditions noted are these: in vivo. An outline of the steps:
as §2

Data set [18] is described as follows: AUCinfinity in mouse at 10 mg/kg, po administered as single dose. Format: ADME, organism-based. The conditions noted are these: in vivo. Set-up: dose 10 mg/kg, time infinity, route oral. An outline of the steps: as §2
The nature of data set [19]: Clearance in mouse at 2 mg/kg, iv administered as single dose. The data set is classed as ADME, organism-based. The conditions noted are these: in vivo. An outline of the steps: as §2
A short description of data set [20]: Volume of distribution at steady state in mouse at 2 mg/kg, iv administered as single dose. Format: ADME, organism-based. The conditions noted are these: in vivo, read-out: Vdss. An outline of the steps: as §2
The test system of data set [21] is Mus musculus. The data set can be described thus: Effect on urine glucose excretion in C57BL/6J mouse at 1 mg/kg, po administered as single dose measured after 24 hrs assessed per 100 grams (reference value: 0.84 +/- 0.40 mg ). Format: functional.
Data set [22] relates to Mus musculus. The data set can be described thus: Effect on urine glucose concentration in C57BL/6J mouse at 1 mg/kg, po administered as single dose measured after 24 hrs by glucose oxidase method (reference value: 0.74 +/- 0.14 mmol/L). Format: functional.
In data set [23] the target is T3, Sodium/glucose cotransporter 2 (Homo sapiens) (UniProt P31639).
T3 sequence (whole entry): T2 sequence (P31639 whole entry)
The data set can be described thus: Binding affinity to human SGLT2 assessed as dissociation half-life.

With `COC(=O)c1ccc(Cc2cc3c(cc2Cl)CO[C@]32O[C@H](C)[C@@H](O)[C@H](O)[C@H]2O)s1`, the figures for the pIC50 in [1] and in data set [2] were 5.52 and 7.29, respectively. Also, the Ratio IC50 in the data set listed under Homo sapiens is 58.
As to `CCc1ccc(Cc2cc3c(cc2C)CO[C@]32O[C@H](C)[C@@H](O)[C@H](O)[C@H]2O)s1`, the pIC50 was 6.00 in data set [1] and 8.35 in data set [2]. Moreover, the bioavailability in [3] was determined as 53.4%. In addition, the Activity result was “Dose-dependent effect” in the data set on Mus musculus [4]; 134.23 mg with Rattus norvegicus [9]; 93.8 mmol/L in the data set with Rattus norvegicus [10]; 24.67 mL in the data set with Rattus norvegicus [11]; 1.21 mL in the data set with Mus musculus [14]; 110.53 mg in the data set with Mus musculus [21]. For the same compound, in the data set on Mus musculus [22], the Activity was 92.99 mmol/L. Further, the AUC(0-t) in data set [5] is 1130 ng·h/mL; in data set [6], 3010 ng·h/mL. In addition, the results for the MRT inf in data set [7] and in data set [13] were 13.1 h and 8.9 h, respectively. The half-life is 10.8 h in data set [8] and 5.95 h in data set [17]. Also, the Cmax in [12] was determined as 740 ng/mL. The AUC(0-inf) stood at 2320 ng·h/mL in [15] and 5580 ng·h/mL in data set [18]. For the same compound, the Tmax in data set [16] came out at 0.33 h. The Ratio IC50 in the data set listed under Homo sapiens came out at 216. The compound further had a clearance in [19] of 19.9 mL/min/kg. The Vd in data set [20] came to 10.1 L/kg.
In the case of `C[C@H]1O[C@]2(OCc3cc(Cl)c(Cc4ccc(Cl)s4)cc32)[C@H](O)[C@@H](O)[C@@H]1O`, the pIC50 in [1] was 6.30; in data set [2], 7.80. The Ratio IC50 in the data set filed under Homo sapiens is 30.
Consider `OC[C@H]1O[C@@H](c2ccc(Cl)c(Cc3ccc(O[C@H]4CCOC4)cc3)c2)[C@H](O)[C@@H](O)[C@@H]1O`, for which, in [23], the T1/2 turned out to be 1 h.
As to `CCOc1ccc(Cc2cc([C@@H]3S[C@H](CO)[C@@H](O)[C@H](O)[C@H]3O)c(OC)cc2C)cc1`, the T1/2 in [23] was 7 h.
Consider `CCOc1ccc(Cc2cc3c(cc2Cl)CO[C@]32O[C@H](C)[C@@H](O)[C@H](O)[C@H]2O)cc1`, for which the pIC50 in data set [1] was 6.30; in data set [2], 8.06. For the same compound, the Ratio IC50 in the data set filed under Homo sapiens came to 60.
As to `COC(=O)Cc1ccc(Cc2cc3c(cc2Cl)CO[C@]32O[C@H](C)[C@@H](O)[C@H](O)[C@H]2O)s1`, the figures for the pIC50 in data set [1] and in [2] were 5.19 and 7.37, respectively. Moreover, the Ratio IC50 in the data set filed under Homo sapiens stood at 151.
Take `CCc1ccc(Cc2ccc3c(c2)[C@]2(OC3)O[C@H](CO)[C@@H](O)[C@H](O)[C@H]2O)cc1.O` [TOFOGLIFLOZIN]: the Activity in the data set with Rattus norvegicus [9] came out at 73.68 mg; with Rattus norvegicus [10], 43.67 mmol/L; in the data set with Rattus norvegicus [11], 26.5 mL; in the data set on Mus musculus [14], 1.3 mL; in the data set with Mus musculus [21], 48.85 mg; with Mus musculus [22], 56.27 mmol/L.
In the case of `CCCOCCc1ccc(Cc2cc3c(cc2Cl)CO[C@]32O[C@H](C)[C@@H](O)[C@H](O)[C@H]2O)s1`, the results for the pIC50 in data set [1] and in [2] were 5.30 and 7.37, respectively. In addition, the Ratio IC50 in the data set listed under Homo sapiens was found to be 117.

One may read the pIC50 as the negative decadic logarithm of the IC50, by convention in mol/L. One may read the bioavailability as dose-corrected exposure relative to a reference, in per cent. Usually AUC(0-t) stands for exposure summed from dosing to a finite time, without extrapolation to infinity. Broadly, the MRT inf is the average time that molecules of a dose stay in the body. In general, half-life refers to how long it takes for the measured level to halve. Higher therefore signals slow loss. A word on the Cmax: it is the peak of the concentration-time curve. What is called AUC(0-inf) is the area under the concentration-time curve extrapolated to infinity. A high value points to high exposure. What is called Tmax is the time from dosing to the highest level. Usually clearance stands for the rate of elimination divided by the concentration. High values mean efficient removal, low ones inefficient removal.
